# What was measured:
# [1] = tested on: Tyrosine-protein kinase ABL1 (Homo sapiens), P00519 [F317I]; assay: Inhibition of human phosphorylated ABL1 F317I mutant (S229 to K512 residues) expressed in HEK293 cells assessed as residual activity at 1000 nM after 30 mins by Kinomescan method relative to control; assay type: cell-based
# Method in brief: (§1)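 Single-point screen at a fixed 1 µM, run within a 456-kinase DiscoveRx KINOMEscan panel. Each kinase's read-out is Percent Control, i.e. signal relative to a control without compound. Hits were scored by a Percent Control < 35 cut-off, and an S(35) selectivity score was calculated across the non-mutant kinases.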
# [2] = molecular target: Cytoplasmic tyrosine-protein kinase BMX (Homo sapiens) (UniProt P51813); assay: Inhibition of wild-type human full length BMX (M1 to H675 residues) expressed in Escherichia coli BL21 assessed as residual activity at 1000 nM after 30 mins by Kinomescan method relative to control; method in brief: as §1
# [3] = molecular target: Serine/threonine-protein kinase tousled-like 1 (Homo sapiens) (UniProt Q9UKI8); assay: Inhibition of wild-type human partial length TLK1 (K447 to A754 residues) expressed in Escherichia coli BL21 assessed as residual activity at 1000 nM after 30 mins by Kinomescan method relative to control
# [4] = molecular target: Fibroblast growth factor receptor 2 (Homo sapiens, UniProt P21802); assay: Inhibition of human recombinant cytoplasmic His-tagged FGFR2 (403 to 822 residues) expressed in baculovirus using Tyr-4 peptide after 1 hr by FRET-based Z'-Lyte assay
# [5] = molecular target: Serine/threonine-protein kinase SIK3 (Homo sapiens) (UniProt Q9Y2K2); assay: Inhibition of wild-type human partial length QSK (A90 to L395 residues) expressed in HEK293 cells assessed as residual activity at 1000 nM after 30 mins by Kinomescan method relative to control; assay type: cell-based
# [6] = molecular target: BDNF/NT-3 growth factors receptor (Homo sapiens) (UniProt Q16620); assay: Inhibition of wild-type human partial length TRKB (Q547 to G838 residues) expressed in HEK293 cells assessed as residual activity at 1000 nM after 30 mins by Kinomescan method relative to control; assay type: cell-based
# [7] = molecular target: Dual specificity protein kinase CLK1 (Homo sapiens) (UniProt P49759); assay: Inhibition of wild-type human full length CLK1 (M1 to I484 residues) expressed in Escherichia coli BL21 assessed as residual activity at 1000 nM after 30 mins by Kinomescan method relative to control; method in brief: as §1
# [8] = molecular target: Mitogen-activated protein kinase 14 (Homo sapiens) (UniProt Q16539); assay: Inhibition of wild-type human full length p38-alpha (M1 to S360 residues) expressed in Escherichia coli BL21 assessed as residual activity at 1000 nM after 30 mins by Kinomescan method relative to control
# [9] = molecular target: SRSF protein kinase 1 (Homo sapiens) (UniProt Q96SB4); assay: Inhibition of wild-type human full length SRPK1 (M1 to S655 residues) expressed in Escherichia coli BL21 assessed as residual activity at 1000 nM after 30 mins by Kinomescan method relative to control
# [10] = molecular target: Dual specificity mitogen-activated protein kinase kinase 4 (Homo sapiens) (UniProt P45985); assay: Inhibition of wild-type human partial length MEK4 (S84 to D399 residues) expressed in HEK293 cells assessed as residual activity at 1000 nM after 30 mins by Kinomescan method relative to control; assay type: cell-based
# [11] = molecular target: Serine/threonine-protein kinase N2 (Homo sapiens) (UniProt Q16513); assay: Inhibition of wild-type human partial length PKN2 (E634 to C984 residues) expressed in Escherichia coli BL21 assessed as residual activity at 1000 nM after 30 mins by Kinomescan method relative to control
# [12] = tested on: Tyrosine-protein kinase ABL1 (Homo sapiens), P00519 [E255K]; assay: Inhibition of human phosphorylated ABL1 E255K mutant (S229 to K512 residues) expressed in HEK293 cells assessed as residual activity at 1000 nM after 30 mins by Kinomescan method relative to control; assay type: cell-based; method in brief: as §1
# [13] = molecular target: Ribosomal protein S6 kinase alpha-2 (Homo sapiens) (UniProt Q15349); assay: Inhibition of wild-type human partial length N-terminal RSK2 kinase domain 1 (M1 to D394 residues) expressed in HEK293 cells assessed as residual activity at 1000 nM after 30 mins by Kinomescan method relative to control; assay type: cell-based
# [14] = molecular target: Serine/threonine-protein kinase 25 (Homo sapiens) (UniProt O00506); assay: Inhibition of wild-type human partial length YSK1 (V14 to H295 residues) expressed in Escherichia coli BL21 assessed as residual activity at 1000 nM after 30 mins by Kinomescan method relative to control
# [15] = molecular target: Interleukin-1 receptor-associated kinase 3 (Homo sapiens) (UniProt Q9Y616); assay: Inhibition of wild-type human partial length IRAK3 (V147 to E596 residues) expressed in Escherichia coli BL21 assessed as residual activity at 1000 nM after 30 mins by Kinomescan method relative to control
# [16] = molecular target: Calcium/calmodulin-dependent protein kinase type II subunit delta (Homo sapiens) (UniProt Q13557); assay: Inhibition of wild-type human partial length CAMK2D (M1 to E329 residues) expressed in Escherichia coli BL21 assessed as residual activity at 1000 nM after 30 mins by Kinomescan method relative to control
# [17] = molecular target: Mitogen-activated protein kinase kinase kinase 14 (Homo sapiens) (UniProt Q99558); assay: Inhibition of wild-type human partial length NIK (L318 to P947 residues) expressed in HEK293 cells assessed as residual activity at 1000 nM after 30 mins by Kinomescan method relative to control; assay type: cell-based
# [18] = molecular target: G protein-coupled receptor kinase 4 (Homo sapiens) (UniProt P32298); assay: Inhibition of wild-type human full length GRK4 (M1 to C578 residues) expressed in Escherichia coli BL21 assessed as residual activity at 1000 nM after 30 mins by Kinomescan method relative to control
# Method in brief: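 Single-concentration screen at 1 µM across a 456-kinase KINOMEscan panel. The read-out is Percent Control for each kinase.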
# [19] = molecular target: Serine/threonine-protein kinase PLK1 (Homo sapiens) (UniProt P53350); assay: Inhibition of wild-type human partial length PLK1 (A33 to F325 residues) expressed in HEK293 cells assessed as residual activity at 1000 nM after 30 mins by Kinomescan method relative to control; assay type: cell-based
# [20] = molecular target: Tyrosine-protein kinase receptor Tie-1 (Homo sapiens) (UniProt P35590); assay: Inhibition of wild-type human partial length TIE1 (T819 to A1138 residues) expressed in Escherichia coli BL21 assessed as residual activity at 1000 nM after 30 mins by Kinomescan method relative to control
# [21] = molecular target: Tyrosine-protein kinase Tec (Homo sapiens) (UniProt P42680); assay: Inhibition of wild-type human partial length TEC (L341 to D620 residues) expressed in Escherichia coli BL21 assessed as residual activity at 1000 nM after 30 mins by Kinomescan method relative to control
# [22] = molecular target: Proto-oncogene tyrosine-protein kinase Src (Homo sapiens) (UniProt P12931); assay: Inhibition of wild-type human partial length SRC (L240 to L536 residues) expressed in Escherichia coli BL21 assessed as residual activity at 1000 nM after 30 mins by Kinomescan method relative to control
# Proto-oncogene tyrosine-protein kinase Src (Homo sapiens), sequence (P12931 2-536 limits assumed): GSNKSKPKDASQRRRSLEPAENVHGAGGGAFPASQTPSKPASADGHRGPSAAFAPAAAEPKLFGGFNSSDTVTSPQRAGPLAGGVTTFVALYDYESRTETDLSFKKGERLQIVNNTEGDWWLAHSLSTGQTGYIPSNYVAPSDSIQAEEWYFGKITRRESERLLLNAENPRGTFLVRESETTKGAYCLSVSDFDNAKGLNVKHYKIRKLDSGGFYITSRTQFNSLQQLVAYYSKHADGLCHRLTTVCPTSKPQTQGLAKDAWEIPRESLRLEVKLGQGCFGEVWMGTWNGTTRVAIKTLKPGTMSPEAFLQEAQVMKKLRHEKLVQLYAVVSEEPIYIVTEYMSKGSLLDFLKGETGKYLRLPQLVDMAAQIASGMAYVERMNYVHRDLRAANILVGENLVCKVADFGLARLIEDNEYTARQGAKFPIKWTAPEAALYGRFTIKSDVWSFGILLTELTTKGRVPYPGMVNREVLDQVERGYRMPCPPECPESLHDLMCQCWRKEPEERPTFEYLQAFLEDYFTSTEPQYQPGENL
# Tyrosine-protein kinase receptor Tie-1 (Homo sapiens), sequence (P35590 whole entry, the tested form may be a part): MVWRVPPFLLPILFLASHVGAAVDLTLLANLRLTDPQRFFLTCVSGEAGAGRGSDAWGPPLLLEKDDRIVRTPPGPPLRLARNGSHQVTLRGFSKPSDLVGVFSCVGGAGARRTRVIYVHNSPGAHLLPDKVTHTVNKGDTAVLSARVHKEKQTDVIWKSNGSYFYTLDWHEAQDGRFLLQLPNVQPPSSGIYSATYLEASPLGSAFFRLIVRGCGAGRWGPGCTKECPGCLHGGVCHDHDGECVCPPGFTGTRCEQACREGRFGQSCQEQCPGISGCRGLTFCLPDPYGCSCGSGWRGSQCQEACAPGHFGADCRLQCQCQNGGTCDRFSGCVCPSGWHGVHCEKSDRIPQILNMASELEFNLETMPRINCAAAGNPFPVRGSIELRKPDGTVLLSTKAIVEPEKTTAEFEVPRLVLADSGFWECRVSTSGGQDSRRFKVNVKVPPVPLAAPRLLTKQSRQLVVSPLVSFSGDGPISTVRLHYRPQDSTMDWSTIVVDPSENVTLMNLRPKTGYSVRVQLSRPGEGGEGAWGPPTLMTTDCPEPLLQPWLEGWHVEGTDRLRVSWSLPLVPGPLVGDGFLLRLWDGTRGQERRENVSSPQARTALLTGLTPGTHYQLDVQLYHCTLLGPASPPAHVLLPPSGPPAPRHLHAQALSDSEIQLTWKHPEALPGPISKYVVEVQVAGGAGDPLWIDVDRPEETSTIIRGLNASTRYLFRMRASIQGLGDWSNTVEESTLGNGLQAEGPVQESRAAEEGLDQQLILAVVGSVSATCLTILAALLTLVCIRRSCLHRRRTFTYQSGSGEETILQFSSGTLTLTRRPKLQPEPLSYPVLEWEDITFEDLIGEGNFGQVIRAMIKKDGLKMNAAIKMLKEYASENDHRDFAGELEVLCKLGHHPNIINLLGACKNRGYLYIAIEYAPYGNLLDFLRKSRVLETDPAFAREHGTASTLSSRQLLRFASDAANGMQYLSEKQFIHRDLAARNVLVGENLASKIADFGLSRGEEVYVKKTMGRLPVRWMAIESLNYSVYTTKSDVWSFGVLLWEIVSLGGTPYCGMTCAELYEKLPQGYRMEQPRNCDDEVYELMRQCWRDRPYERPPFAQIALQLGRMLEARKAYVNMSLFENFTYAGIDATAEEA
# Mitogen-activated protein kinase kinase kinase 14 (Homo sapiens), sequence (Q99558 whole entry, looked up, the tested form may be a part): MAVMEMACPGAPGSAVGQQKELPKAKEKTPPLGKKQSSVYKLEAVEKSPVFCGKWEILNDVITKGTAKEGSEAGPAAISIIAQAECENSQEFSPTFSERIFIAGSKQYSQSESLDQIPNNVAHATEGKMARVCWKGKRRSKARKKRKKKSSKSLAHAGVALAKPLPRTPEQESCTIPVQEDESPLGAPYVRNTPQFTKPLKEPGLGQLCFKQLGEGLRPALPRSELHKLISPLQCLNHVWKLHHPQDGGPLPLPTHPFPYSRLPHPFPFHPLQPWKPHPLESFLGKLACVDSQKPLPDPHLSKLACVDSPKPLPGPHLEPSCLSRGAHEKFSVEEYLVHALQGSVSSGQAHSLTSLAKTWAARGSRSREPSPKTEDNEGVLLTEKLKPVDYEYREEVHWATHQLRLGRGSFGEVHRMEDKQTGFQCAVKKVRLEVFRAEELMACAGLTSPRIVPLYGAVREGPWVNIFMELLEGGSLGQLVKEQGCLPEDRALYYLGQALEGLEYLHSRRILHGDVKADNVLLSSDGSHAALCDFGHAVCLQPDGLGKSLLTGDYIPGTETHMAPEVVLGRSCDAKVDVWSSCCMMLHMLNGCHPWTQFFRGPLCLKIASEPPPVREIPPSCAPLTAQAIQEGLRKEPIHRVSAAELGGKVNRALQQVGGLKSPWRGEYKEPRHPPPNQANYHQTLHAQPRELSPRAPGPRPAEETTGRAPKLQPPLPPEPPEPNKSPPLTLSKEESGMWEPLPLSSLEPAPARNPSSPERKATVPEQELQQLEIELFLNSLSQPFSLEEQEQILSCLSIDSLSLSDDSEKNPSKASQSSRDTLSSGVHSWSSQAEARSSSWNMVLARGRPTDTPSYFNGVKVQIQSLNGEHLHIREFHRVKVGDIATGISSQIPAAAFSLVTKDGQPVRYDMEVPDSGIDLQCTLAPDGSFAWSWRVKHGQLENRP
# Tyrosine-protein kinase ABL1 (Homo sapiens), P00519 [F317I], sequence (P00519 whole entry F317I, the tested form may be a part): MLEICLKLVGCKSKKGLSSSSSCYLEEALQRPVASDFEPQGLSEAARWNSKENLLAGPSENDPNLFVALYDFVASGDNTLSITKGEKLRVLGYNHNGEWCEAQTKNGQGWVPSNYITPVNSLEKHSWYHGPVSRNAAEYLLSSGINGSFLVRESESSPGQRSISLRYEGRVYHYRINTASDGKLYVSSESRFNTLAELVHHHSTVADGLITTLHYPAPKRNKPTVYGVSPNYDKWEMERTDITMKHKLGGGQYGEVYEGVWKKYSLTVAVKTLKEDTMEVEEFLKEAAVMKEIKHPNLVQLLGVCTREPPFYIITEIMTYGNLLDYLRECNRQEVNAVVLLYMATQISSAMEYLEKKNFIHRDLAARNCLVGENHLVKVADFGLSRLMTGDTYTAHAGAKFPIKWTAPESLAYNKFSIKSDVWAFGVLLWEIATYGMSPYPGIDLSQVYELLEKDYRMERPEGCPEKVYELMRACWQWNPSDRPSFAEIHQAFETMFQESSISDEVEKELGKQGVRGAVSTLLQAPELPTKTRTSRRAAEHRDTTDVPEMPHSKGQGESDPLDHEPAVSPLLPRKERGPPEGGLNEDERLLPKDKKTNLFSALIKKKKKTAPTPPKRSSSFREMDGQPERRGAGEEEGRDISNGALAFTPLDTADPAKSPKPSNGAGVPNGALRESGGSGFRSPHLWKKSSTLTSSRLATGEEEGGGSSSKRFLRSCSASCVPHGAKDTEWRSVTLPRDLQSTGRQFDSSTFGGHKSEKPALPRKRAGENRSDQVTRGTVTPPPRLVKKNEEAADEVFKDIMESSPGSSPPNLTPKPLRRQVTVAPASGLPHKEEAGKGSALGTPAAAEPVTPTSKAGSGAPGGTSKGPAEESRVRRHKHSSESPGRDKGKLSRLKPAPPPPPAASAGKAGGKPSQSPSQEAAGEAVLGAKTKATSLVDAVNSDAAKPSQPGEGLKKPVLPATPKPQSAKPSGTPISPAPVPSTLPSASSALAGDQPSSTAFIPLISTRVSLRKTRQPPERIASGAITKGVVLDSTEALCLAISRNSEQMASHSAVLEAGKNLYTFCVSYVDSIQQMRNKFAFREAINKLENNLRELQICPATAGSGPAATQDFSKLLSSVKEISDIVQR
# Ribosomal protein S6 kinase alpha-2 (Homo sapiens), sequence (Q15349 whole entry, the tested form may be a part): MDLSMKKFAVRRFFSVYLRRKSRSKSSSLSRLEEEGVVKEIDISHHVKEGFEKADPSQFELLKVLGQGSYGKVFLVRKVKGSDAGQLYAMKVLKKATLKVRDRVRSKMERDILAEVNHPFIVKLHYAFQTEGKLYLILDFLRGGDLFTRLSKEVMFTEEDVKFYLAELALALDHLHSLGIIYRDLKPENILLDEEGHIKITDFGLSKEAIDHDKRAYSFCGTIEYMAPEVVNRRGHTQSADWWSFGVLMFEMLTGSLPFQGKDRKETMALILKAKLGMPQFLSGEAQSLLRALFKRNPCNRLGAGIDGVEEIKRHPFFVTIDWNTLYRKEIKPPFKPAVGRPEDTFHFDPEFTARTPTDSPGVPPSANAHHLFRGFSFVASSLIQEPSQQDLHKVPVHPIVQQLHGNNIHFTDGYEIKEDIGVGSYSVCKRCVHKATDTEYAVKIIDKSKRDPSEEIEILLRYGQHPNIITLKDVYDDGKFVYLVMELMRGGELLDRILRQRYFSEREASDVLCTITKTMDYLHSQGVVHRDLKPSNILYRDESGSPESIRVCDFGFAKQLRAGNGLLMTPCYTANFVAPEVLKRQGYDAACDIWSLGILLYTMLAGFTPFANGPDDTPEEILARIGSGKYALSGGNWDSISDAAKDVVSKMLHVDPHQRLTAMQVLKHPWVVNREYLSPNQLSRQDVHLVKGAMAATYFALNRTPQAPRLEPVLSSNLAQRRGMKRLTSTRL
# G protein-coupled receptor kinase 4 (Homo sapiens), sequence (P32298 whole entry, looked up, the tested form may be a part): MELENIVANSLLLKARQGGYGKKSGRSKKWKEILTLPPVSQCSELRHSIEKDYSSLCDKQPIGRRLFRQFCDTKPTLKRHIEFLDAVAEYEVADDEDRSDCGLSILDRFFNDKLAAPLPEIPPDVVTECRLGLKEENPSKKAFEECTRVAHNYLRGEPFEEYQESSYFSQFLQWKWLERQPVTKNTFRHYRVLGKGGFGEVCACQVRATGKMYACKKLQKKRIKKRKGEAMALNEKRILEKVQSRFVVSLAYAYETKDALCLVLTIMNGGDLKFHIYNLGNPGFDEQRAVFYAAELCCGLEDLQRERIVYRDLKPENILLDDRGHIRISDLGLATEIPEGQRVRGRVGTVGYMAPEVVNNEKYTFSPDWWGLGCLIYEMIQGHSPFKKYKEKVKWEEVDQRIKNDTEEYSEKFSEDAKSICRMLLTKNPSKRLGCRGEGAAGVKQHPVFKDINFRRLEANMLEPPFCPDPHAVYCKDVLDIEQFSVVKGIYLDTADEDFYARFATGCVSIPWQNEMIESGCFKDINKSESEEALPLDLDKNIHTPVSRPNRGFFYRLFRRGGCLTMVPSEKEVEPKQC
compound,measurement,setting,value
COc1cc(OC)c(Cl)c(N2Cc3cnc(Nc4ccc(F)cc4)nc3N(C3CCN(C(=O)/C=C/CN(C)C)CC3)C2=O)c1Cl,Activity,[1],99%
same,Activity,[2],99%
same,Activity,[3],100%
same,IC50,[4],1.45 nM
same,Activity,[5],100%
same,Activity,[6],54%
same,Activity,[7],100%
same,Activity,[8],98%
same,Activity,[9],80%
same,Activity,[10],100%
same,Activity,[11],91%
same,Activity,[12],48%
same,Activity,[13],89%
same,Activity,[14],97%
same,Activity,[15],100%
same,Activity,[16],100%
same,Activity,[17],93%
same,Activity,[18],78%
same,Activity,[19],100%
same,Activity,[20],19%
same,Activity,[21],100%
same,Activity,[22],11%

# Reference: ChEMBL document CHEMBL4043093, “2-Oxo-3, 4-dihydropyrimido[4, 5-d]pyrimidinyl derivatives as new irreversible pan fibroblast growth factor receptor (FGFR) inhibitors” (Eur J Med Chem, 2017)
